{
  "source": "ChEMBL document CHEMBL2016515",
  "about": "“Triazoloamides as potent γ-secretase modulators with reduced hERG liability” (Bioorg Med Chem Lett, 2012)",
  "data": [
    {"target": "Gamma-secretase", "experiment": "Inhibition of gamma secretase-mediated amyloid beta42 production in human SH-SY5Y cells overexpressing beta-APP C-terminal SPA4CT by electrochemiluminescent analysis", "format": "cell-based", "summary_of_the_method": "(§1)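 Each compound tested in at least two independent experiments; values reported in μM.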", "units": {"IC50": "nM"}, "values": [
      {"smiles": "COc1cc(-c2cn(C3CC(C(F)(F)F)CNC3=O)nn2)ccc1-n1cnc(C)c1", "note": "(racemic)", "IC50": 1110},
      {"smiles": "COc1cc(-c2cn(CC(=O)N(CC(F)(F)F)c3cccc4ccccc34)nn2)ccc1-n1cnc(C)c1", "IC50": 90},
      {"smiles": "COc1cc(-c2cn(C3CC(C(F)(F)F)CCNC3=O)nn2)ccc1-n1cnc(C)c1", "note": "(racemic)", "IC50": 1270},
      {"smiles": "COc1cc(-c2cn(CC(=O)N(CC(F)(F)F)c3ccc4c(c3)CCC4)nn2)ccc1-n1cnc(C)c1", "IC50": 180},
      {"smiles": "COc1cc(-c2cn(CC(=O)N(Cc3ccccc3)[C@H](C)c3ccccc3)nn2)ccc1-n1cnc(C)c1", "IC50": 230},
      {"smiles": "COc1cc(-c2cn(CC(=O)Nc3cccc4ccccc34)nn2)ccc1-n1cnc(C)c1", "IC50": 610},
      {"smiles": "COc1cc(-c2cn(CC(=O)N(Cc3ccccc3)Cc3ccccc3)nn2)ccc1-n1cnc(C)c1", "IC50": 370},
      {"smiles": "COc1cc(-c2cn([C@H]3C[C@@H](C(F)(F)F)CCN(Cc4ccccc4)C3=O)nn2)ccc1-n1cnc(C)c1", "IC50": 80},
      {"smiles": "COc1cc(-c2cn(C3CC(C)(C)CCNC3=O)nn2)ccc1-n1cnc(C)c1", "note": "(racemic)", "IC50": 1310},
      {"smiles": "COc1cc(-c2cn([C@H]3C[C@@H](c4ccccc4)CCN(CC(F)(F)F)C3=O)nn2)ccc1-n1cnc(C)c1", "IC50": 20},
      {"smiles": "COc1cc(-c2cn(C3CCCC(C(C)(C)C)NC3=O)nn2)ccc1-n1cnc(C)c1", "note": "(racemic)", "IC50": 480},
      {"smiles": "COc1cc(-c2cn(C3C(=O)NC4CCC3C4)nn2)ccc1-n1cnc(C)c1", "note": "(racemic)", "IC50": 1090},
      {"smiles": "COc1cc(-c2cn(C3CC(C4CCCCC4)CCNC3=O)nn2)ccc1-n1cnc(C)c1", "note": "(racemic)", "IC50": 160},
      {"smiles": "COc1cc(-c2cn(CC(=O)NC3C4CC5CC(C4)CC3C5)nn2)ccc1-n1cnc(C)c1", "note": "(configuration not stated)", "IC50": 680},
      {"smiles": "COc1cc(-c2cn(C3CC[C@H]4CCCC[C@@H]4NC3=O)nn2)ccc1-n1cnc(C)c1", "note": "(mixture of isomers)", "IC50": 620},
      {"smiles": "COc1cc(-c2cn([C@H]3C[C@@H](C(C)(C)C)CCN(CC45CC6CC(CC(C6)C4)C5)C3=O)nn2)ccc1-n1cnc(C)c1", "IC50": 240},
      {"smiles": "COc1cc(-c2cn(CC(=O)N(c3ccccc3)c3ccccc3)nn2)ccc1-n1cnc(C)c1", "IC50": 1630},
      {"smiles": "COc1cc(-c2cn([C@H]3C[C@@H](C(F)(F)F)CCN(CC(F)(F)F)C3=O)nn2)ccc1-n1cnc(C)c1", "IC50": 20}
    ]},
    {"target": "Gamma-secretase", "experiment": "Inhibition of gamma secretase-mediated amyloid beta40 production in human SH-SY5Y cells overexpressing beta-APP C-terminal SPA4CT by electrochemiluminescent analysis", "format": "cell-based", "summary_of_the_method": "as §1", "units": {"IC50": "µM"}, "values": [
      {"smiles": "COc1cc(-c2cn(C3CC(C(F)(F)F)CNC3=O)nn2)ccc1-n1cnc(C)c1", "note": "(racemic)", "IC50": 6.16},
      {"smiles": "COc1cc(-c2cn(CC(=O)N(CC(F)(F)F)c3cccc4ccccc34)nn2)ccc1-n1cnc(C)c1", "IC50": 0.41},
      {"smiles": "COc1cc(-c2cn(C3CC(C(F)(F)F)CCNC3=O)nn2)ccc1-n1cnc(C)c1", "note": "(racemic)", "IC50": 9.1},
      {"smiles": "COc1cc(-c2cn(CC(=O)N(CC(F)(F)F)c3ccc4c(c3)CCC4)nn2)ccc1-n1cnc(C)c1", "IC50": 1.25},
      {"smiles": "COc1cc(-c2cn(CC(=O)N(Cc3ccccc3)[C@H](C)c3ccccc3)nn2)ccc1-n1cnc(C)c1", "IC50": 3.01},
      {"smiles": "COc1cc(-c2cn(CC(=O)Nc3cccc4ccccc34)nn2)ccc1-n1cnc(C)c1", "IC50": 4.85},
      {"smiles": "COc1cc(-c2cn(CC(=O)N(Cc3ccccc3)Cc3ccccc3)nn2)ccc1-n1cnc(C)c1", "IC50": 4.42},
      {"smiles": "COc1cc(-c2cn([C@H]3C[C@@H](C(F)(F)F)CCN(Cc4ccccc4)C3=O)nn2)ccc1-n1cnc(C)c1", "IC50": 0.42},
      {"smiles": "COc1cc(-c2cn(C3CC(C)(C)CCNC3=O)nn2)ccc1-n1cnc(C)c1", "note": "(racemic)", "IC50": 7.42},
      {"smiles": "COc1cc(-c2cn([C@H]3C[C@@H](c4ccccc4)CCN(CC(F)(F)F)C3=O)nn2)ccc1-n1cnc(C)c1", "IC50": 0.15},
      {"smiles": "COc1cc(-c2cn(C3CCCC(C(C)(C)C)NC3=O)nn2)ccc1-n1cnc(C)c1", "note": "(racemic)", "IC50": 5.12},
      {"smiles": "COc1cc(-c2cn(C3C(=O)NC4CCC3C4)nn2)ccc1-n1cnc(C)c1", "note": "(racemic)", "IC50": 9.87},
      {"smiles": "COc1cc(-c2cn(C3CC(C4CCCCC4)CCNC3=O)nn2)ccc1-n1cnc(C)c1", "note": "(racemic)", "IC50": 0.66},
      {"smiles": "COc1cc(-c2cn(CC(=O)NC3C4CC5CC(C4)CC3C5)nn2)ccc1-n1cnc(C)c1", "note": "(configuration not stated)", "IC50": "> 10"},
      {"smiles": "COc1cc(-c2cn(C3CC[C@H]4CCCC[C@@H]4NC3=O)nn2)ccc1-n1cnc(C)c1", "note": "(mixture of isomers)", "IC50": 3.86},
      {"smiles": "COc1cc(-c2cn([C@H]3C[C@@H](C(C)(C)C)CCN(CC45CC6CC(CC(C6)C4)C5)C3=O)nn2)ccc1-n1cnc(C)c1", "IC50": 1.33},
      {"smiles": "COc1cc(-c2cn(CC(=O)N(c3ccccc3)c3ccccc3)nn2)ccc1-n1cnc(C)c1", "IC50": "> 10"},
      {"smiles": "COc1cc(-c2cn([C@H]3C[C@@H](C(F)(F)F)CCN(CC(F)(F)F)C3=O)nn2)ccc1-n1cnc(C)c1", "IC50": 0.21}
    ]},
    {"system": "not listed separately", "experiment": "Inhibition of gamma-secretase-mediated notch intracellular domain cleavage in HeLa cells by luciferase reporter gene assay", "format": "cell-based", "summary_of_the_method": "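Split-luciferase complementation: γ-secretase cleavage of NotchΔE frees NICD fused to N-terminal luciferase, which enters the nucleus and binds RBP-Jk fused to C-terminal luciferase. Total luminescence is read after adding luciferin to lysed cells. At least two independent experiments; values in μM.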", "units": {"IC50": "µM"}, "values": [
      {"smiles": "COc1cc(-c2cn(C3CC(C(F)(F)F)CNC3=O)nn2)ccc1-n1cnc(C)c1", "note": "(racemic)", "IC50": "> 50"},
      {"smiles": "COc1cc(-c2cn(CC(=O)N(CC(F)(F)F)c3cccc4ccccc34)nn2)ccc1-n1cnc(C)c1", "IC50": 45.1},
      {"smiles": "COc1cc(-c2cn(C3CC(C(F)(F)F)CCNC3=O)nn2)ccc1-n1cnc(C)c1", "note": "(racemic)", "IC50": "> 50"},
      {"smiles": "COc1cc(-c2cn(CC(=O)N(CC(F)(F)F)c3ccc4c(c3)CCC4)nn2)ccc1-n1cnc(C)c1", "IC50": 24.6},
      {"smiles": "COc1cc(-c2cn(CC(=O)N(Cc3ccccc3)[C@H](C)c3ccccc3)nn2)ccc1-n1cnc(C)c1", "IC50": "> 50"},
      {"smiles": "COc1cc(-c2cn(CC(=O)Nc3cccc4ccccc34)nn2)ccc1-n1cnc(C)c1", "IC50": 26.7},
      {"smiles": "COc1cc(-c2cn(CC(=O)N(Cc3ccccc3)Cc3ccccc3)nn2)ccc1-n1cnc(C)c1", "IC50": "> 50"},
      {"smiles": "COc1cc(-c2cn([C@H]3C[C@@H](C(F)(F)F)CCN(Cc4ccccc4)C3=O)nn2)ccc1-n1cnc(C)c1", "IC50": 40.8},
      {"smiles": "COc1cc(-c2cn(C3CC(C)(C)CCNC3=O)nn2)ccc1-n1cnc(C)c1", "note": "(racemic)", "IC50": "> 50"},
      {"smiles": "COc1cc(-c2cn([C@H]3C[C@@H](c4ccccc4)CCN(CC(F)(F)F)C3=O)nn2)ccc1-n1cnc(C)c1", "IC50": "> 50"},
      {"smiles": "COc1cc(-c2cn(C3CCCC(C(C)(C)C)NC3=O)nn2)ccc1-n1cnc(C)c1", "note": "(racemic)", "IC50": "> 50"},
      {"smiles": "COc1cc(-c2cn(C3C(=O)NC4CCC3C4)nn2)ccc1-n1cnc(C)c1", "note": "(racemic)", "IC50": "> 50"},
      {"smiles": "COc1cc(-c2cn(C3CC(C4CCCCC4)CCNC3=O)nn2)ccc1-n1cnc(C)c1", "note": "(racemic)", "IC50": 17},
      {"smiles": "COc1cc(-c2cn(CC(=O)NC3C4CC5CC(C4)CC3C5)nn2)ccc1-n1cnc(C)c1", "note": "(configuration not stated)", "IC50": "> 50"},
      {"smiles": "COc1cc(-c2cn(C3CC[C@H]4CCCC[C@@H]4NC3=O)nn2)ccc1-n1cnc(C)c1", "note": "(mixture of isomers)", "IC50": "> 50"},
      {"smiles": "COc1cc(-c2cn([C@H]3C[C@@H](C(C)(C)C)CCN(CC45CC6CC(CC(C6)C4)C5)C3=O)nn2)ccc1-n1cnc(C)c1", "IC50": "> 50"},
      {"smiles": "COc1cc(-c2cn([C@H]3C[C@@H](C(F)(F)F)CCN(CC(F)(F)F)C3=O)nn2)ccc1-n1cnc(C)c1", "IC50": "> 50"}
    ]},
    {"target": "Voltage-gated inwardly rectifying potassium channel KCNH2 (Homo sapiens, UniProt Q12809)", "sequence (Q12809 whole entry)": "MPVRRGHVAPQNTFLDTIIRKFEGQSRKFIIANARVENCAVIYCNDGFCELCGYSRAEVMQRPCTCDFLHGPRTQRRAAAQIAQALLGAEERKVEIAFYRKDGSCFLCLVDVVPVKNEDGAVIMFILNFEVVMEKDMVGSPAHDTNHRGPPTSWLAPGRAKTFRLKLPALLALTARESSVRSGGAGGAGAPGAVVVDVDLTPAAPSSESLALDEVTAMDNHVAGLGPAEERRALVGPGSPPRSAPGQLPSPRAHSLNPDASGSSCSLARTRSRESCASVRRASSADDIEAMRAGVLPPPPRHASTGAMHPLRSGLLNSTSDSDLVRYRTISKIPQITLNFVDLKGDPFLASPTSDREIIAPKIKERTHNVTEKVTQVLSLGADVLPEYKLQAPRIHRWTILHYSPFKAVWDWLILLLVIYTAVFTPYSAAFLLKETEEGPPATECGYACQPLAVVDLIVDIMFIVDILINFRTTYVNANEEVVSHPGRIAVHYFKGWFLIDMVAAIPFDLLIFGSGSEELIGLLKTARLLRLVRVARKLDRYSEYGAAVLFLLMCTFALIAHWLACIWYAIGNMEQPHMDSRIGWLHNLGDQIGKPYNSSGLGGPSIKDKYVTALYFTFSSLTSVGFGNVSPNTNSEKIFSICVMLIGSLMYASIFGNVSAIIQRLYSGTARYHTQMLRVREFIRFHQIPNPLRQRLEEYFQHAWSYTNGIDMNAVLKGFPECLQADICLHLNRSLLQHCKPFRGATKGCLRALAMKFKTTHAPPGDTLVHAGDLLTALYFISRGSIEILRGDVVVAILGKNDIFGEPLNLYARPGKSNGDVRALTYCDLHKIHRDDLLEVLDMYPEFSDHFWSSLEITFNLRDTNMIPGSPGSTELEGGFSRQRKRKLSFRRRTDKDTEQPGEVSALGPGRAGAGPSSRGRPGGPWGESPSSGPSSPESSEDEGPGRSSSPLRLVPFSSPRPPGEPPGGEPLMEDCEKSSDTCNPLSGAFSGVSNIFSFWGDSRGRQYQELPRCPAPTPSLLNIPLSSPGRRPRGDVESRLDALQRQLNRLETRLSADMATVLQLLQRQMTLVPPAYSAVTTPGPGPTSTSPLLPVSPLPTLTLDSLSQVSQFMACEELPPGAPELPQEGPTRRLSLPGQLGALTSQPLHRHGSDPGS", "units": {"IC50": "µM"}, "values": [
      {"smiles": "COc1cc(-c2cn(C3CC(C(F)(F)F)CNC3=O)nn2)ccc1-n1cnc(C)c1", "note": "(racemic)", "IC50": "> 30"},
      {"smiles": "COc1cc(-c2cn(CC(=O)Nc3cccc4ccccc34)nn2)ccc1-n1cnc(C)c1", "IC50": "> 10"},
      {"smiles": "COc1cc(-c2cn(C3CC(C)(C)CCNC3=O)nn2)ccc1-n1cnc(C)c1", "note": "(racemic)", "IC50": 20.8},
      {"smiles": "COc1cc(-c2cn(C3CC(C4CCCCC4)CCNC3=O)nn2)ccc1-n1cnc(C)c1", "note": "(racemic)", "IC50": 3.68}
    ]}
  ]
}
